Source: BindingDB's records for doi:10.1021/ml5002486 (National Institute of Diabetes and Digestive and Kidney …, 2014)

What was measured:
Adenosine receptor A2a [1] = biological target: T1, Adenosine receptor A2a (Homo sapiens, UniProt P29274); assay: Displacement of [3H]4-[2-[7-amino-2-(2-furyl)-1,2,4-triazolo[1,5-a][1,3,5]triazin-5-yl-amino]ethylphenol from wild type human adenosine A2a receptor expressed in COS-7 cells assessed as radioligand Kd compound preincubated for 30 mins
In short: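 WT, K150A or K153A human A2A receptor was transiently transfected into COS-7 cells. Membranes were preincubated with or without compound, then washed. Saturation binding used antagonist radioligand [3H]7, with nonspecific binding defined by 10 μM NECA. Kd (nM) and Bmax (pmol/mg protein) were derived from the saturation curves.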
Target sequence in this assay (P29274 whole entry): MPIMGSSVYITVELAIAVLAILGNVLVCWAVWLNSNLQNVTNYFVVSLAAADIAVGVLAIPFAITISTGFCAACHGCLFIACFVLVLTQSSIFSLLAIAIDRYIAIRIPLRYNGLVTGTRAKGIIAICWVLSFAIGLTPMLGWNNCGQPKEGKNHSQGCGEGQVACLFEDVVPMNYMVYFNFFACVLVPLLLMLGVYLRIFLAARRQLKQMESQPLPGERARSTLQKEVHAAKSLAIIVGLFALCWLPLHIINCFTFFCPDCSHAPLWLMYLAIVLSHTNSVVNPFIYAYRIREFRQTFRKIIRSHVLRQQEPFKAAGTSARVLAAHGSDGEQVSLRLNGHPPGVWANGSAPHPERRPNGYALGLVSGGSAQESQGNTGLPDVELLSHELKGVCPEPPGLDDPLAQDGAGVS

Adenosine receptor A2a [2] = biological target: T1, Adenosine receptor A2a; assay: Displacement of [3H]4-[2-[7-amino-2-(2-furyl)-1,2,4-triazolo[1,5-a][1,3,5]triazin-5-yl-amino]ethylphenol from wild type human adenosine A2a receptor expressed in HEK293 cells assessed as radioligand Kd compound preincubated for 30 mins
Target sequence in this assay (P29274 whole entry): as above

Adenosine receptor A2a [3] = biological target: T1, Adenosine receptor A2a; assay: Displacement of [3H]4-[2-[7-amino-2-(2-furyl)-1,2,4-triazolo[1,5-a][1,3,5]triazin-5-yl-amino]ethylphenol from human adenosine A2a receptor K150A mutant expressed in COS-7 cells assessed as radioligand Kd compound preincubated for 30 mins
Target sequence in this assay (P29274 whole entry, looked up): as the sequence (P29274 whole entry) above

## CCNC(=O)[C@H]1O[C@@H](n2cnc3c(N)nc(NCCc4ccc(CCC(=O)Nc5ccc(OC(C)=O)c([N+](=O)[O-])c5)cc4)nc32)[C@H](O)[C@@H]1O
Adenosine receptor A2a [1]
  Kd: 2.2 nM
Adenosine receptor A2a [2]
  Kd: 5 nM
Adenosine receptor A2a [3]
  Kd: 3.17 nM

## CCNC(=O)[C@H]1O[C@@H](n2cnc3c(N)nc(NCCc4ccc(CCC(=O)Nc5ccc(OC(=O)CCCCN=[N+]=[N-])c([N+](=O)[O-])c5)cc4)nc32)[C@H](O)[C@@H]1O
Adenosine receptor A2a [2]
  Kd: 3.2 nM
